Laboratory results reported in paper PMC8153786 (ACS Omega, 2021).
Read-outs that look alike come from different tables or passages of the source.

Tests used:
bovine serum albumin = conditions: BSA–flavonol interactions ref 69; cited from earlier work
mCCL2-WT [1] = target: T1, mCCL2-WT (Mus musculus, UniProt P10148); test: Flavonol fluorescence quenching titration of mCCL2-WT; format: binding, murine; conditions: for quenching constant (Kq) / number of binding sites: mCCL2-WT; for quenching constant (Kq): Stern–Volmer, 25 °C, 50 μM protein; for number of binding sites: double-logarithmic plot
T1 sequence (P10148 24-148): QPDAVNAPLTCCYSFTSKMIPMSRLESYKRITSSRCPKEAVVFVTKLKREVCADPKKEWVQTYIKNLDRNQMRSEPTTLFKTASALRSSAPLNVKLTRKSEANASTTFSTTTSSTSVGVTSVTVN
Method in brief: (§1)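 Each CCL2 variant (WT dimer or monomer, E. coli BL21(DE3)-expressed) was held at 50 μM and titrated with 10–100 μM flavonol from a 20 mM DMSO stock, at 25 °C. Trp W59 was excited at 295 nm and emission read at 300–450 nm, slits 5 nm. Buffer-only additions served as controls; runs in triplicate. Ksv and Kq came from Stern–Volmer analysis; Ka and n from a double-logarithmic plot, nonlinear regression and Scatchard analysis.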

hCCL2-WT = hCCL2-WT (Homo sapiens, UniProt P13500); test: Flavonol fluorescence quenching titration of hCCL2-WT; format: binding; conditions: for quenching constant (Kq) / number of binding sites: hCCL2-WT; for quenching constant (Kq): Stern–Volmer, 25 °C, 50 μM protein; for number of binding sites: double-logarithmic plot
Chain of hCCL2-WT (P13500 24-99): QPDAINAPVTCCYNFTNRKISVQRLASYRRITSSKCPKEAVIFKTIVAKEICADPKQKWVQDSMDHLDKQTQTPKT
Method in brief: as §1

mCCL2-M = mCCL2-M (Mus musculus, UniProt P10148, P31A); test: Flavonol fluorescence quenching titration of mCCL2 monomer; format: binding, murine; conditions: for quenching constant (Kq): Stern–Volmer, 50 μM protein
Chain of mCCL2-M (P10148 24-148 P31A): as the sequence (P10148 24-148) above, with P8A counted along it
Method in brief: as §1

hCCL2-M = hCCL2-M (Homo sapiens, UniProt P13500, P31A); test: Flavonol fluorescence quenching titration of hCCL2 monomer; format: binding; conditions: for quenching constant (Kq) / number of binding sites: hCCL2-M (monomer); for quenching constant (Kq): Stern–Volmer, 25 °C, 50 μM protein; for number of binding sites: double-logarithmic plot
Chain of hCCL2-M (P13500 24-99 P31A): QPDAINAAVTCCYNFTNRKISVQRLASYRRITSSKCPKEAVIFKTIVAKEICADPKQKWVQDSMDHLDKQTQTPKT
Method in brief: as §1

mCCL2-WT [2] = target: T1, mCCL2-WT; test: 1H–15N HSQC NMR titration, chemical shift perturbation; format: binding, murine; conditions: mCCL2-WT 100 μM, protein/flavonol 1:5, comparison among the three flavonols
Method in brief: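 15N-labelled WT murine protein, expressed in E. coli BL21(DE3), at 100 μM in 50 mM Na2HPO4/50 mM NaCl, pH 6.0. 1H–15N HSQC spectra recorded at 500 MHz and 25 °C. Flavonol from a 20 mM DMSO stock was added stepwise up to protein/ligand 1:5. Per-residue CSP was calculated from combined ΔδH and ΔδN.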

canine distemper virus = conditions: comparison with morin ref 67; cited from earlier work
[3] = mCCL2-M (monomer), double-logarithmic plot

O=c1c(O)c(-c2ccccc2)oc2cc(O)cc(O)c12 [galangin, reference compound]
binding constants (Ka) (bovine serum albumin): 643000 L/mol

O=c1c(O)c(-c2ccc(O)cc2)oc2cc(O)cc(O)c12 [kaempferol, 3,5,7-trihydroxy-2-(4-hydroxyphenyl)chromen-4-one]
Kd (mCCL2-WT [1]): 24 ± 6 µM
quenching constant (Kq) (mCCL2-WT [1]): 5.0 × 10^12 m^–1 s^–1
number of binding sites (mCCL2-WT [1]): 1.1 ± 0.2
Kd (hCCL2-WT): 26 ± 5 µM
quenching constant (Kq) (hCCL2-WT): 5.2 × 10^12 m^–1 s^–1
number of binding sites (hCCL2-WT): 1.1 ± 0.1
Kd (mCCL2-M): 26 ± 5 µM
quenching constant (Kq) (mCCL2-M; mCCL2-M (monomer), 25 °C): 5.1 × 10^12 m^–1 s^–1
Kd (hCCL2-M): 25 ± 4 µM
quenching constant (Kq) (hCCL2-M): 5.3 × 10^12 m^–1 s^–1
number of binding sites (hCCL2-M): 1.1 ± 0.1
perturbation of resonances in CSP maps (mCCL2-WT [2]): the least
binding constants (Ka) (bovine serum albumin): 2.57e+06 L/mol

O=c1c(O)c(-c2cc(O)c(O)c(O)c2)oc2cc(O)cc(O)c12 [myricetin, 3,5,7-trihydroxy-2-(3,4,5-trihydroxyphenyl)chromen-4-one]
Kd (mCCL2-WT [1]): 0.42 ± 0.03 µM
quenching constant (Kq) (mCCL2-WT [1]): 6.1 × 10^12 m^–1 s^–1
number of binding sites (mCCL2-WT [1]): 1.1 ± 0.2
Kd (hCCL2-WT): 0.38 ± 0.04 µM
quenching constant (Kq) (hCCL2-WT): 5.8 × 10^12 m^–1 s^–1
number of binding sites (hCCL2-WT): 1.3 ± 0.2
Kd (mCCL2-M; dissociation constant (Kd), mCCL2-M (monomer), double-logarithmic plot, 25 °C): 0.4 ± 0.03 µM
quenching constant (Kq) (mCCL2-M; mCCL2-M (monomer), 25 °C): 6.3 × 10^12 m^–1 s^–1
number of binding sites (mCCL2-M; [3]): 1.2 ± 0.1
Kd (hCCL2-M): 0.43 ± 0.02 µM
quenching constant (Kq) (hCCL2-M): 6.2 × 10^12 m^–1 s^–1
number of binding sites (hCCL2-M): 1.2 ± 0.2
perturbation of resonances in CSP maps (mCCL2-WT [2]): largest perturbation of resonances
binding constants (Ka) (bovine serum albumin): 4.9e+08 L/mol

O=c1c(O)c(-c2ccc(O)c(O)c2)oc2cc(O)cc(O)c12 [quercetin, 2-(3,4-dihydroxyphenyl)-3,5,7-trihydroxychromen-4-one]
Kd (mCCL2-WT [1]): 3.9 ± 0.5 µM
quenching constant (Kq) (mCCL2-WT [1]): 4.3 × 10^12 m^–1 s^–1
number of binding sites (mCCL2-WT [1]): 1.2 ± 0.2
Kd (hCCL2-WT): 3.5 ± 0.7 µM
quenching constant (Kq) (hCCL2-WT): 4.2 × 10^12 m^–1 s^–1
number of binding sites (hCCL2-WT): 1.1 ± 0.1
Kd (mCCL2-M): 3.7 ± 0.4 µM
quenching constant (Kq) (mCCL2-M; mCCL2-M (monomer), 25 °C): 5.7 × 10^12 m^–1 s^–1
number of binding sites (mCCL2-M; [3]): 1.1 ± 0.2
Kd (hCCL2-M): 3.6 ± 0.5 µM
quenching constant (Kq) (hCCL2-M): 5.4 × 10^12 m^–1 s^–1
number of binding sites (hCCL2-M): 1.2 ± 0.1
binding constants (Ka) (bovine serum albumin): 3.65e+07 L/mol
inhibitory activity (canine distemper virus): higher inhibitory activity than morin
